The record followed here is ChEMBL document CHEMBL2401724, “Synthesis and structure--activity relationships of N²-alkylated quaternary β-carbolines as novel antitumor agents” (Eur J Med Chem, 2013).

Assay type in all cases: functional, cell-based
One assay deals with MCF7. Briefly: Cytotoxicity against human MCF7 cells by MTT assay. Put shortly: (§1)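 Cell lines were cultured in 96-well microtitre plates at 37 °C in humidified 5% CO₂. Compounds were dissolved in DMSO, at ≤2% (v/v) final in the growth medium. Viability was read by MTT staining, expressed relative to untreated cells.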
Another assay relates to SK-OV-3. Briefly: Cytotoxicity against human SKOV3 cells by MTT assay. Put shortly:
as §1

A short description of assay [1]: Cytotoxicity against mouse LLC cells by MTT assay. The conditions noted are these: Lewis lung carcinoma. Put shortly:
as §1

A further assay has as its system A-375. Briefly: Cytotoxicity against human A375 cells by MTT assay. Put shortly: as §1
The test system of the next assay is CWR22R. Briefly: Cytotoxicity against human 22Rv1 cells by MTT assay. The gist of the method:
as §1

Another assay relates to BGC-823. Briefly: Cytotoxicity against human BGC823 cells by MTT assay. The gist of the method:
as §1

A further assay relates to HT-29. Briefly: Cytotoxicity against human HT-29 cells by MTT assay. The gist of the method: as §1
Assay [2] is described as follows: Cytotoxicity against human ECA109 cells by MTT assay. The following applies: ECa-109. The gist of the method:
as §1

For another assay, the system named is HepG2. Briefly: Cytotoxicity against human HepG2 cells by MTT assay. The gist of the method: as §1
The next assay has as its system 769-P. Briefly: Cytotoxicity against human 769-P cells by MTT assay. Put shortly:
as §1

Take `O=[N+]([O-])c1ccc(C[n+]2ccc3c4ccccc4n(CCCc4ccccc4)c3c2)cc1`: the IC50 came to 24.5 µM in the assay with MCF7; 17.4 µM in the assay with SK-OV-3; 2.2 µM in assay [1]; 12.3 µM in the assay on A-375; 5.6 µM with CWR22R; 39.7 µM with BGC-823. Also, the IC50 in the assay with HT-29 was 12.6 µM; in assay [2], 7.6 µM; with HepG2, 19.9 µM; with 769-P, 8.3 µM.
For `c1ccc(CCCn2c3ccccc3c3cc[n+](CCc4ccccc4)cc32)cc1`, the IC50 is 12.5 µM in the assay with MCF7; 8.4 µM in the assay on SK-OV-3; below 2 µM in [1]; 12.2 µM in the assay with A-375; 4 µM in the assay on CWR22R; 10.4 µM with BGC-823. Also, the IC50 in the assay on HT-29 turned out to be 3.3 µM; in assay [2], 8.1 µM; in the assay on HepG2, 14 µM; in the assay with 769-P it was 14 µM.
Turning to `c1ccc(CCCn2c3ccccc3c3cc[n+](CCCc4ccccc4)cc32)cc1`, the IC50 in the assay with MCF7 is 3.7 µM; with SK-OV-3 it was 10.8 µM; in assay [1], below 2 µM; in the assay on A-375 it was 3.2 µM; in the assay on CWR22R, 4.9 µM; with BGC-823 it was 9.4 µM. Further, the IC50 in the assay on HT-29 is 3.4 µM; in [2], 5.3 µM; with HepG2, 4 µM; in the assay on 769-P it was 3.3 µM.
Consider `c1ccc(CCCn2c3ccccc3c3cc[n+](Cc4ccccc4)c(-c4ccccc4)c32)cc1`, for which the IC50 with MCF7 was 3.7 µM; in the assay with SK-OV-3 it was below 2 µM; in assay [1], below 2 µM; in the assay with A-375, 5.9 µM; with CWR22R, 3.7 µM; in the assay with BGC-823, below 2 µM. Moreover, the IC50 was determined as 10.8 µM in the assay on HT-29, 5.1 µM in assay [2], 4.8 µM in the assay on HepG2 and 3 µM in the assay on 769-P.
Consider `c1ccc(CCCn2c3ccccc3c3cc[n+](Cc4ccccc4)c(-c4ccsc4)c32)cc1`, for which the IC50 in the assay on MCF7 is 29.2 µM; in the assay on SK-OV-3, 14.6 µM; in [1] it was 3.1 µM; with A-375 it was 27.9 µM; in the assay with CWR22R, 8.4 µM; in the assay on BGC-823 it was 4 µM. In addition, the IC50 with HT-29 is 31.3 µM; in assay [2], 27.2 µM; in the assay with HepG2 it was 36.7 µM; in the assay on 769-P, 14.6 µM.
As to `Cn1c2ccccc2c2cc[n+](Cc3ccccc3)cc21`, the IC50 was above 100 µM in the assay with MCF7; 55.2 µM in the assay with SK-OV-3; 8.4 µM in assay [1]; 37.3 µM in the assay on A-375; 8.4 µM in the assay on CWR22R; 13.2 µM in the assay with BGC-823. In addition, the IC50 in the assay with HT-29 was 59.1 µM; in assay [2], 95.9 µM; with HepG2, above 100 µM; in the assay on 769-P it was 22.5 µM.
`CCn1c2ccccc2c2cc[n+](Cc3ccccc3)cc21`: the concentration for half-maximal inhibition (IC50) with MCF7 was above 100 µM; with SK-OV-3, 27.6 µM; in [1], 5.1 µM; with A-375, 54.3 µM; in the assay with CWR22R it was 5.6 µM; with BGC-823, above 100 µM. The IC50 is above 100 µM in the assay with HT-29, 36.7 µM in assay [2], above 100 µM in the assay with HepG2 and 38.5 µM in the assay with 769-P.
Regarding `CC(C)n1c2ccccc2c2cc[n+](Cc3ccccc3)cc21`, the IC50 in the assay with MCF7 was 54.8 µM; in the assay with SK-OV-3, 6.6 µM; in [1] it was below 2 µM; in the assay on A-375, 24.5 µM; in the assay on CWR22R, 3.6 µM; in the assay with BGC-823, 61.5 µM. Moreover, the IC50 in the assay with HT-29 was above 100 µM; in [2], 7.6 µM; in the assay on HepG2 it was 58.7 µM; in the assay on 769-P, 30.8 µM.
For `C=CCn1c2ccccc2c2cc[n+](Cc3ccccc3)cc21`, the IC50 in the assay on MCF7 is 72.6 µM; in the assay with SK-OV-3 it was 12.6 µM; in assay [1] it was 4.6 µM; with A-375, 11.3 µM; in the assay on CWR22R, below 2 µM; with BGC-823, above 100 µM. The IC50 with HT-29 is above 100 µM; in assay [2], 21.4 µM; in the assay on HepG2 it was 67.8 µM; with 769-P it was 21.9 µM.
On to `CCCCn1c2ccccc2c2cc[n+](Cc3ccccc3)cc21`, for which the IC50 was 34.1 µM in the assay on MCF7; 4.7 µM with SK-OV-3; below 2 µM in assay [1]; 19.6 µM in the assay with A-375; below 2 µM with CWR22R; 68.1 µM in the assay with BGC-823. Also, the IC50 in the assay with HT-29 was 83.8 µM; in [2] it was 8.6 µM; in the assay with HepG2, 29 µM; with 769-P it was 19.8 µM.
Turning to `CC(C)Cn1c2ccccc2c2cc[n+](Cc3ccccc3)cc21`, the IC50 stood at 39.2 µM in the assay with MCF7; 27.7 µM in the assay on SK-OV-3; 8 µM in [1]; 28.4 µM with A-375; 9.6 µM with CWR22R; 60.7 µM in the assay with BGC-823. For the same compound, the IC50 with HT-29 was 87.7 µM; in assay [2], 35.7 µM; with HepG2, 36.6 µM; in the assay on 769-P, 11.6 µM.
In the case of `CCCCCCn1c2ccccc2c2cc[n+](Cc3ccccc3)cc21`, the IC50 is 11.1 µM with MCF7; 7.3 µM in the assay with SK-OV-3; below 2 µM in assay [1]; 6.8 µM in the assay on A-375; below 2 µM with CWR22R; 5.2 µM in the assay on BGC-823. For the same compound, the IC50 with HT-29 was 16 µM; in assay [2], 13.9 µM; in the assay with HepG2, 13.9 µM; with 769-P, 2.7 µM.
As for `CCCCCCCCn1c2ccccc2c2cc[n+](Cc3ccccc3)cc21`, the IC50 is 4.1 µM in the assay with MCF7; 3.2 µM in the assay with SK-OV-3; below 2 µM in [1]; 3.1 µM in the assay with A-375; 2.9 µM with CWR22R; 2.5 µM in the assay on BGC-823. The IC50 with HT-29 was 10.9 µM; in [2] it was 5.1 µM; in the assay on HepG2 it was 6.5 µM; in the assay on 769-P, below 2 µM.
Regarding `Fc1ccc(Cn2c3ccccc3c3cc[n+](Cc4ccccc4)cc32)cc1`, the IC50 is 17.8 µM in the assay with MCF7; 10.5 µM in the assay on SK-OV-3; below 2 µM in assay [1]; 4.7 µM with A-375; 3.5 µM with CWR22R; 6.3 µM in the assay on BGC-823. Besides, the IC50 in the assay with HT-29 was determined as 28.9 µM; in assay [2], 35.4 µM; with HepG2, 23.4 µM; with 769-P it was 6 µM.
For the compound `Clc1cccc(Cn2c3ccccc3c3cc[n+](Cc4ccccc4)cc32)c1`, the 50% inhibitory concentration (IC50) in the assay with MCF7 is 20.3 µM; in the assay with SK-OV-3, 7.9 µM; in [1] it was below 2 µM; in the assay with A-375 it was 7 µM; in the assay on CWR22R, 4.2 µM; with BGC-823, 20.3 µM. Besides, the IC50 in the assay on HT-29 is 26.9 µM; in [2], 23.3 µM; with HepG2 it was 16.5 µM; in the assay on 769-P it was 3.5 µM.
For the compound `C[n+]1ccc2c3ccccc3n(CCCc3ccccc3)c2c1`, the IC50 was 75.6 µM in the assay with MCF7; above 100 µM with SK-OV-3; 2.4 µM in [1]; 41.5 µM in the assay with A-375; 4.3 µM with CWR22R; 40.6 µM in the assay on BGC-823. Also, the IC50 amounted to 97.3 µM in the assay on HT-29, 60 µM in [2], 90.8 µM in the assay with HepG2 and 19.9 µM with 769-P.
For `CC[n+]1ccc2c3ccccc3n(CCCc3ccccc3)c2c1`, the 50% inhibitory concentration (IC50) is 98.7 µM with MCF7; above 100 µM in the assay with SK-OV-3; 4.3 µM in assay [1]; 45.1 µM in the assay on A-375; 2.5 µM in the assay with CWR22R; 88 µM with BGC-823. Moreover, the IC50 in the assay with HT-29 came to 54.2 µM; in [2], 55.5 µM; with HepG2 it was 92.1 µM; with 769-P it was 34.2 µM.
As to `CCCC[n+]1ccc2c3ccccc3n(CCCc3ccccc3)c2c1`, the IC50 in the assay on MCF7 was 38.7 µM; with SK-OV-3, 15.8 µM; in [1], below 2 µM; in the assay on A-375 it was 12.2 µM; with CWR22R, 3.4 µM; in the assay on BGC-823 it was 15.4 µM. In addition, the IC50 stood at 62.7 µM in the assay on HT-29, 41.5 µM in [2], 45.5 µM in the assay with HepG2 and 13.4 µM in the assay on 769-P.
For `CCCCCC[n+]1ccc2c3ccccc3n(CCCc3ccccc3)c2c1`, the IC50 with MCF7 was 3.9 µM; in the assay with SK-OV-3, below 2 µM; in assay [1], below 2 µM; in the assay with A-375, 2.9 µM; in the assay with CWR22R, 2.2 µM; with BGC-823 it was 2.3 µM. The IC50 in the assay on HT-29 turned out to be 2.3 µM; in [2], 2.5 µM; in the assay on HepG2, 4.3 µM; in the assay with 769-P, 2.5 µM.
`CCCCCCCC[n+]1ccc2c3ccccc3n(CCCc3ccccc3)c2c1`: the IC50 with MCF7 is 2.9 µM; in the assay with SK-OV-3 it was 5.9 µM; in assay [1] it was below 2 µM; with A-375, below 2 µM; with CWR22R it was 4.3 µM; with BGC-823, 7.4 µM. In addition, the IC50 was 18.6 µM in the assay on HT-29, 22.8 µM in assay [2], 4.7 µM in the assay on HepG2 and below 2 µM in the assay with 769-P.
For `CCCCCCCCCC[n+]1ccc2c3ccccc3n(CCCc3ccccc3)c2c1`, the IC50 in the assay on MCF7 is below 2 µM; with SK-OV-3, 57 µM; in [1], 15.7 µM; in the assay with A-375, below 2 µM; in the assay on CWR22R, 6.9 µM; in the assay with BGC-823, 57 µM. The IC50 in the assay on HT-29 is 31.3 µM; in assay [2], 23.2 µM; with HepG2, below 2 µM; with 769-P, below 2 µM.
